Compounds with a hit are over-represented: about 1.5% of the library has one in this group of screens.
NR2E3 ag-1: NR2E3 agonists in two-hybrid cells, primary screen, cell-based, luminescence, CHO-S, Gal4-NCOR/VP16-NR2E3. Photoreceptor-specific nuclear receptor (Homo sapiens), Q9Y5X4. luciferase. inhibition of corepressor binding, % at 3.98 µM. 360,000 tested, 0.35% active. AID 602229, 2012;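 active means inhibition above the mean of all tested compounds plus 3 SD, cut at about 70% in these data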;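 further: 0% = DMSO with NR2E3 transfected cells and 100% = cells lacking NR2E3 construct; higher means lower luciferase signal from less NR2E3 corepressor binding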
PG9 binder: binders of HIV-1 gp120 antibody PG9, primary screen, biochemical, TR-FRET. HIV-1 gp120 / PG9 antibody interaction. TR-FRET gp120-PG9 antibody binding. inhibition, % at 6.7 µM. 360,000 tested, 0.43% active; in the data active means inhibition above about 8.5%
Rev-erbA mod: modulators of Rev-erb alpha DNA binding, primary screen, biochemical, FITC-DNA, fluorescence polarization, uHTS; Rev-erbα–FITC-DNA binding, 90 min; activity, % at 10 µM; 370,000 tested, 0.79% active;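 active means activity above about 14%, limit read from the data; passing the limit was not always enough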;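 further: 0% = DMSO wells with 35 nM protein and 100% = DMSO wells with 750 nM protein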
NR2E3 ag-2: inhibitors of NR2E3-RetCOR corepressor binding, primary screen, NR2E3 agonist project, biochemical, TR-FRET, GST-NR2E3, biotin-RetCOR | 1536-well | inhibition of corepressor binding, % at 4.78 µM | Photoreceptor-specific nuclear receptor (Homo sapiens), Q9Y5X4 | 320,000 tested, 0.12% active | AID 2300, 2010;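 active means percent inhibition above the cutoff of mean plus 3 SD of all tested compounds, set per screening campaign, cut at about 20% in these data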;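 further: 0% = DMSO wells and 100% = biotin wells as full block of FRET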
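Material: NR2E3–RetCOR corepressor complex | Quantity: 1.35 nM GST-tagged NR2E3 final | Schedule: 5 h at 4 °C | Replication: Singlicate compound wells | Reagent: RetCOR corepressor, biotinylated, 7 nM | Controls: Biotin wells as high control, 0.6% DMSO wells as low control | Signal: TR-FRET, Eu(K)-anti-GST donor, streptavidin-D2 acceptor, ex 340, em 617/671 nm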
NR2E3 ag confirm-1: NR2E3 agonists, confirmation, biochemical, TR-FRET; shares compounds with NR2E3 ag-2; cell-free NR2E3 corepressor release, 5 h; activation (reported as inhibition), % at 3.98 µM; 360 tested, 39% active; AID 2379, 2010; in the data active means activation above about 20%
PPARg-NCOR2 ctr: agonists of PPARg-NCOR2 corepressor interaction, counter-screen for NR2E3 agonist project, biochemical, TR-FRET. shares compounds with NR2E3 ag-2. TR-FRET PPARg-NCOR2 coregulator interaction. inhibition, % at 3.98 µM. 360 tested, 45% active; in the data active means inhibition above about 20%;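 further: 0% = DMSO vehicle and 100% = wells without protein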
NR2E3 ag confirm-2: NR2E3 agonist confirmation in cells, cell-based, luminescence, CHO-S two-hybrid. 2,300 tested, 51% active. CHO-S mammalian two-hybrid NR2E3-NCOR, luciferase luminescence. inhibition, % at 3.98 µM. shares compounds with NR2E3 ag-1;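 active means average inhibition above a cutoff equal to the mean inhibition of all tested compounds plus one SD, cut at about 70% in these data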;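 further: 0% = DMSO in NR2E3 cells and 100% = DMSO in cells lacking NR2E3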
GAL4-VP16 luc: GAL4-VP16 reporter modulators, confirmation, counter-screen for NR2E3 agonist project, cell-based, luminescence, CHO-S, high throughput; shares compounds with NR2E3 ag-1; CHO-S GAL4-VP16 luciferase reporter; inhibition, % at 3.98 µM; 2,300 tested, 29% active; AID 624379, 2012;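 active means mean inhibition above a cutoff equal to the average over all tested compounds plus one standard deviation, cut at about 70% in these data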;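 further: luciferase from a UAS reporter driven by GAL4-VP16 transactivation; 0% = DMSO with VP16-transfected cells and 100% = DMSO with cells lacking VP16; higher means less reporter light so more repression of VP16 activity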
PG9 bind confirm: binders of anti-gp120 antibody PG9, confirmation, biochemical, TR-FRET; shares compounds with PG9 binder; TR-FRET PG9 antibody binding; inhibition, % at 6.7 µM; 1,500 tested, 90% active; AID 651571, 2012; in the data active means inhibition above about 9%
PGV04 counter: binders of control antibody PGV04, counter-screen for PG9 antibody binder project, biochemical, TR-FRET, distinct HIV envelope site | shares compounds with PG9 binder | TR-FRET PGV04 antibody-gp120 binding | inhibition, % at 6.7 µM | 1,500 tested, 95% active; in the data active means inhibition above about 9.5%
PG9 bind DR: small-molecule binders of antibody PG9, dose response, biochemical, TR-FRET, HIV-1 gp120 antibody | shares compounds with PG9 binder | TR-FRET PG9 antibody-gp120 binding inhibition | IC50, µM | 95 tested, under 10 active | AID 651848, 2012; in the data active means IC50 below about 10 µM
PGV04 binding DR: binders of control antibody PGV04, dose response, counter-screen for PG9 antibody binder project, biochemical, TR-FRET, distinct HIV envelope site; IC50, µM; 95 tested, 20% active; shares compounds with PG9 binder; TR-FRET binding to control antibody PGV04
PG126 binding DR: binders of control antibody PG126, dose response, counter-screen for PG9 antibody binder project, biochemical, TR-FRET, distinct HIV envelope site; shares compounds with PG9 binder; TR-FRET binding to antibody PG126, counterscreen; IC50, µM; 95 tested, 20% active; AID 651939, 2012
Rev-erbA confirm: modulators of Rev-erb alpha DNA binding, confirmation, biochemical, FITC-DNA, fluorescence polarization, single point; shares compounds with Rev-erbA mod; activation, % at 25 µM; 3,000 tested, 61% active; AID 1259319, 2017; 90 min;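 active means activation at or above a set limit, or at least 3 SD above the negative control mean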;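 further: 0% = 35 nM protein with DMSO and 100% = 750 nM protein high control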
RORg counter: modulation of RORgamma DNA binding, dose response, counter-screen for Rev-erb alpha modulator project, biochemical, fluorescence polarization, FITC-DNA | shares compounds with Rev-erbA mod | purified RORgamma protein-FITC-DNA binding | IC50, µM | 910 tested, 8% active;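 active means Compounds whose fitted half-maximal concentration for disrupting protein-DNA binding is below 10 micromolar; the record names Rev-erb in its text, so the target is in doubt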
* marks the source's active call; other numbers are inactive results; i = inactive; . = not tested or not shown. Unless noted, no stated cut-off is given here; in the data, active means IC50 below about 9 µM; inactive means the rest.

SMILES	NR2E3 ag-1	PG9 binder	Rev-erbA mod	NR2E3 ag-2	NR2E3 ag confirm-1	PPARg-NCOR2 ctr	PG9 bind confirm	PGV04 counter	others
Cc1cc(N2C(=O)C(O)=C(C(=O)c3cc4ccccc4o3)C2c2ccc(Cl)cc2)no1 (stereo not given)	51	26*	7	29*	35*	39*	33*	51*	NR2E3 ag confirm-2=88*;GAL4-VP16 luc=59
O=C(CCc1ccccc1)c1ccc2c(c1)OCCCO2	-156	1	6	-1	.	.	.	.
CCCCN(CCCC)S(=O)(=O)c1ccc(C(=O)Nc2nnc(CSC)o2)cc1	4	0	1	-4	.	.	.	.
C=CCn1c(SCC(=O)NC(=O)NCc2ccco2)nc2sc(C)c(C)c2c1=O	-7	23*	51*	22*	-2	8	28*	41*	Rev-erbA confirm=41*
O=C(CSc1ncnc2c1oc1ccccc12)c1cccs1	-64	29*	73*	31*	25*	25*	30*	52*	Rev-erbA confirm=66*;RORg counter=>40
CC(=O)CC[C@H]1CC[C@]2(CCCN(C(=O)c3ccc4ccccc4n3)C2)O1	.	.	-3	.	.	.	.	.
Cc1cc(C)nc(/N=C(\N)Nc2ccc(OCCC(C)C)cc2)n1	53	1	-2	3	.	.	.	.	NR2E3 ag confirm-2=70;GAL4-VP16 luc=58
C#CCCN([C@@H](CC(C)C)C(=O)OC)S(=O)(=O)c1ccccc1Br	.	.	2	.	.	.	.	.
COc1cccc(OCc2nc3ncc(Br)cc3[nH]2)c1	-108	51*	26*	20*	11	26*	52*	64*	Rev-erbA confirm=17*
COc1ccc(C(=O)Nc2nnc(Cc3ccccc3)s2)c(OC)c1	-37	68*	71*	47*	-9	12	39*	32*	PG9 bind DR=i;PGV04 binding DR=i;PG126 binding DR=i;Rev-erbA confirm=53*;RORg counter=>40
O=C1c2cccc3c(O)ccc(c23)C(=O)N1Cc1ccccc1	64	0	73*	1	.	.	.	.	NR2E3 ag confirm-2=82*;GAL4-VP16 luc=60;Rev-erbA confirm=73*;RORg counter=>40
CCOc1ccccc1NC(=O)CCSc1nc2n[nH]c(C)c2c(=N)n1-c1ccccc1Cl	-30	41*	35*	26*	32*	34*	.	.	Rev-erbA confirm=16
CCOc1ncccc1C(=O)Nc1ccc(C(=O)Nc2ccc(OC)cc2)cc1	-21	4	21*	44*	34*	33*	.	.	Rev-erbA confirm=14
O=C(OC12CCCN(C1)/C(=C/c1ccncc1)C2)c1ccc(Cl)cc1 (stereo not given)	.	.	0	.	.	.	.	.
CC(NS(=O)(=O)OCC(Cl)(Cl)Cl)c1ccc(C(C)(C)C)cc1 (stereo not given)	59	-2	4	1	.	.	.	.	NR2E3 ag confirm-2=-2;GAL4-VP16 luc=25
COc1cc2c(cc1OC)[C@@]1(c3ccccc3)CCCC[C@H]1[C@@H]2NC(=O)C(F)(F)F	.	0	-4	.	.	.	.	.
Cc1cc(-n2c(SCC(=O)NCCC3=CCCCC3)nc3n[nH]c(C)c3c2=N)ccc1Cl	19	41*	45*	59*	10	3	46*	58*	Rev-erbA confirm=21*
O=C(OCC#CCSc1nnc(-c2ccc(F)cc2)o1)c1ccc(F)cc1	.	.	2	.	.	.	.	.
COc1cc(C(=O)NCC(c2cccs2)N2CCOCC2)ccc1OCc1ccccc1 (stereo not given)	23	2	7	.	.	.	.	.
COc1ccccc1N1CC(C(=O)Nc2cc(C(F)(F)F)ccc2N2CCCC2)CC1=O (stereo not given)	-10	1	-2	-3	.	.	.	.
CCN1/C(=C/c2ccc3cccc(C)c3[n+]2CC)Sc2ccccc21	86*	-8	48*	-6	.	.	.	.	NR2E3 ag confirm-2=97*;GAL4-VP16 luc=85*;Rev-erbA confirm=71*;RORg counter=>40
O=C(O)CSc1nc2ccccc2nc1Cc1ccccc1F	-48	10*	22*	54*	34*	36*	16*	27*	Rev-erbA confirm=12
